Results as given in ChEMBL document CHEMBL3632558, “Synthesis, antimycobacterial and antibacterial activity of l-[(1R,2S)-2-fluorocyclopropyl]naphthyridone derivatives containing an oxime-functionalized pyrrolidine moiety” (2015).
≈ marks a conversion by molar mass, not a printed value.

What was measured:
Type in all cases: functional
[1] = tested on: Staphylococcus epidermidis; assay: Antibacterial activity against methicillin-resistant Staphylococcus epidermidis 14-37 after 18 to 24 hrs
Enterococcus faecium [2] = assay: Antibacterial activity against Enterococcus faecium 14-2 after 18 to 24 hrs
How it was run: (§1)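 MIC by standard NCCLS reference procedure (M100-S11); lowest concentration of compound inhibiting visible bacterial growth after incubation at 35 °C for 18–24 h, read as complete inhibition of growth. Ciprofloxacin, levofloxacin and moxifloxacin run alongside as reference agents.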

Enterococcus faecium [3] = assay: Antibacterial activity against Enterococcus faecium 14-1 after 18 to 24 hrs; how it was run: as §1
Staphylococcus aureus [4] = assay: Antibacterial activity against Staphylococcus aureus CMCC 26003 after 18 to 24 hrs; how it was run: as §1
Staphylococcus aureus [5] = assay: Antibacterial activity against methicillin-sensitive Staphylococcus aureus 14-2 after 18 to 24 hrs; how it was run: as §1
Pseudomonas aeruginosa [6] = assay: Antibacterial activity against Pseudomonas aeruginosa 14-16 after 18 to 24 hrs; how it was run: as §1
Enterococcus faecalis [7] = assay: Antibacterial activity against Enterococcus faecalis 14-2 after 18 to 24 hrs; how it was run: as §1
[8] = tested on: Staphylococcus epidermidis; assay: Antibacterial activity against methicillin-sensitive Staphylococcus epidermidis 14-2 after 18 to 24 hrs; how it was run: as §1
Pseudomonas aeruginosa [9] = assay: Antibacterial activity against Pseudomonas aeruginosa 14-14 after 18 to 24 hrs; how it was run: as §1
Staphylococcus aureus [10] = assay: Antibacterial activity against methicillin-sensitive Staphylococcus aureus 14-1 after 18 to 24 hrs; how it was run: as §1
Klebsiella pneumoniae [11] = assay: Antibacterial activity against Klebsiella pneumoniae 14-3 after 18 to 24 hrs; how it was run: as §1
Klebsiella pneumoniae [12] = assay: Antibacterial activity against Klebsiella pneumoniae 14-2 after 18 to 24 hrs; how it was run: as §1
[13] = tested on: Staphylococcus epidermidis; assay: Antibacterial activity against methicillin-resistant Staphylococcus epidermidis 14-21 after 18 to 24 hrs
Pseudomonas aeruginosa [14] = assay: Antibacterial activity against Pseudomonas aeruginosa 14-15 after 18 to 24 hrs; how it was run: as §1
Klebsiella pneumoniae [15] = assay: Antibacterial activity against ESBL-positive Klebsiella pneumoniae 14-18 after 18 to 24 hrs; how it was run: as §1
Klebsiella pneumoniae [16] = assay: Antibacterial activity against Klebsiella pneumoniae 14-4 after 18 to 24 hrs; how it was run: as §1
Enterococcus faecium [17] = assay: Antibacterial activity against Enterococcus faecium 14-6 after 18 to 24 hrs; how it was run: as §1
Klebsiella pneumoniae [18] = assay: Antibacterial activity against ESBL-positive Klebsiella pneumoniae 14-19 after 18 to 24 hrs; how it was run: as §1
Streptococcus pneumoniae = assay: Antibacterial activity against Streptococcus pneumoniae ATCC 19615 after 18 to 24 hrs; how it was run: as §1
[19] = tested on: Staphylococcus epidermidis; assay: Antibacterial activity against methicillin-resistant Staphylococcus epidermidis 14-39 after 18 to 24 hrs
Escherichia coli [20] = assay: Antibacterial activity against Escherichia coli 14-1 after 18 to 24 hrs; how it was run: as §1
Pseudomonas aeruginosa [21] = assay: Antibacterial activity against Pseudomonas aeruginosa 14-19 after 18 to 24 hrs; how it was run: as §1
Staphylococcus aureus [22] = assay: Antibacterial activity against methicillin-sensitive Staphylococcus aureus 14-3 after 18 to 24 hrs; how it was run: as §1
Staphylococcus aureus [23] = assay: Antibacterial activity against methicillin-resistant Staphylococcus aureus 14-5 after 18 to 24 hrs
Escherichia coli [24] = assay: Antibacterial activity against ESBL-positive Escherichia coli 14-1 after 18 to 24 hrs; how it was run: as §1
[25] = tested on: Staphylococcus epidermidis; assay: Antibacterial activity against methicillin-resistant Staphylococcus epidermidis 14-22 after 18 to 24 hrs
Pseudomonas aeruginosa [26] = assay: Antibacterial activity against Pseudomonas aeruginosa 14-9 after 18 to 24 hrs; how it was run: as §1
Enterococcus faecium [27] = assay: Antibacterial activity against Enterococcus faecium 14-5 after 18 to 24 hrs; how it was run: as §1
Escherichia coli [28] = assay: Antibacterial activity against ESBL-positive Escherichia coli 14-2 after 18 to 24 hrs; how it was run: as §1
Enterococcus faecalis [29] = assay: Antibacterial activity against Enterococcus faecalis 14-1 after 18 to 24 hrs; how it was run: as §1
Staphylococcus aureus [30] = assay: Antibacterial activity against methicillin-resistant Staphylococcus aureus 14-4 after 18 to 24 hrs
[31] = tested on: Mycobacterium tuberculosis; assay: Antimycobacterial activity against Mycobacterium tuberculosis H37Rv ATCC 27294 by alamar blue assay
How it was run: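 Microplate Alamar Blue Assay; MIC is the lowest concentration giving ≥90% reduction in fluorescence relative to the mean of replicate bacterium-only controls. MDR strain 6133 is resistant to isoniazid and rifampicin.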

Pseudomonas aeruginosa [32] = assay: Antibacterial activity against Pseudomonas aeruginosa ATCC 27853 after 18 to 24 hrs; how it was run: as §1
Escherichia coli [33] = assay: Antibacterial activity against Escherichia coli ATCC 25922 after 18 to 24 hrs; how it was run: as §1
Staphylococcus aureus [34] = assay: Antibacterial activity against methicillin-sensitive Staphylococcus aureus 14-4 after 18 to 24 hrs; how it was run: as §1
Escherichia coli [35] = assay: Antibacterial activity against Escherichia coli 14-2 after 18 to 24 hrs; how it was run: as §1
Klebsiella pneumoniae [36] = assay: Antibacterial activity against Klebsiella pneumoniae 14-1 after 18 to 24 hrs; how it was run: as §1
Klebsiella pneumoniae [37] = assay: Antibacterial activity against ESBL-positive Klebsiella pneumoniae 14-17 after 18 to 24 hrs; how it was run: as §1

SMILES | MIC [1] [µg/mL] | MIC (Enterococcus faecium [2]) [µg/mL] | MIC (Enterococcus faecium [3]) [µg/mL] | MIC (Staphylococcus aureus [4]) [µg/mL] | MIC (Staphylococcus aureus [5]) [µg/mL] | MIC (Pseudomonas aeruginosa [6]) [µg/mL] | MIC (Enterococcus faecalis [7]) [µg/mL] | MIC [8] [µg/mL] | MIC (Pseudomonas aeruginosa [9]) [µg/mL] | MIC (Staphylococcus aureus [10]) [µg/mL] | MIC (Klebsiella pneumoniae [11]) [µg/mL] | MIC (Klebsiella pneumoniae [12]) [µg/mL] | MIC [13] [µg/mL] | MIC (Pseudomonas aeruginosa [14]) [µg/mL] | MIC (Klebsiella pneumoniae [15]) [µg/mL] | MIC (Klebsiella pneumoniae [16]) [µg/mL] | MIC (Enterococcus faecium [17]) [µg/mL] | MIC (Klebsiella pneumoniae [18]) [µg/mL] | MIC (Streptococcus pneumoniae) [µg/mL] | MIC [19] [µg/mL] | also measured
NCC1CN(c2nc3c(cc2F)c(=O)c(C(=O)O)cn3[C@@H]2C[C@@H]2F)C/C1=N\OCc1ccc([N+](=O)[O-])cc1 (stereo partly specified) | 4 (≈ 7.57 µM) | 4 (≈ 7.57 µM) | 4 (≈ 7.57 µM) | 0.015 (≈ 0.0284 µM) | 0.06 (≈ 0.114 µM) | 16 (≈ 30.3 µM) | 0.25 (≈ 0.473 µM) | 128 (≈ 242 µM) | 16 (≈ 30.3 µM) | 4 (≈ 7.57 µM) | 128 (≈ 242 µM) | 128 (≈ 242 µM) | 16 (≈ 30.3 µM) | 16 (≈ 30.3 µM) | 16 (≈ 30.3 µM) | 128 (≈ 242 µM) | 4 (≈ 7.57 µM) | 128 (≈ 242 µM) | 0.015 (≈ 0.0284 µM) | 8 (≈ 15.1 µM) | MIC (Escherichia coli [20]): 128 µg/mL (≈ 242 µM); MIC (Pseudomonas aeruginosa [21]): 16 µg/mL (≈ 30.3 µM); MIC (Staphylococcus aureus [22]): 0.03 µg/mL (≈ 0.0568 µM); MIC (Staphylococcus aureus [23]): 4 µg/mL (≈ 7.57 µM); MIC (Escherichia coli [24]): 4 µg/mL (≈ 7.57 µM); MIC [25]: 8 µg/mL (≈ 15.1 µM); MIC (Pseudomonas aeruginosa [26]): 4 µg/mL (≈ 7.57 µM); MIC (Enterococcus faecium [27]): 8 µg/mL (≈ 15.1 µM); MIC (Escherichia coli [28]): > 128 µg/mL; MIC (Enterococcus faecalis [29]): 64 µg/mL (≈ 121 µM); MIC (Staphylococcus aureus [30]): 128 µg/mL (≈ 242 µM); MIC90 [31]: 0.467 µg/mL (≈ 0.884 µM); MIC (Pseudomonas aeruginosa [32]): 4 µg/mL (≈ 7.57 µM); MIC (Escherichia coli [33]): 0.25 µg/mL (≈ 0.473 µM); MIC (Staphylococcus aureus [34]): 0.125 µg/mL (≈ 0.237 µM); MIC (Escherichia coli [35]): 128 µg/mL (≈ 242 µM); MIC (Klebsiella pneumoniae [36]): 128 µg/mL (≈ 242 µM); MIC (Klebsiella pneumoniae [37]): 8 µg/mL (≈ 15.1 µM)
COc1cccc(CO/N=C2\CN(c3nc4c(cc3F)c(=O)c(C(=O)O)cn4[C@@H]3C[C@@H]3F)CC2CN)c1OC (stereo partly specified) | 16 (≈ 29.4 µM) | 1 (≈ 1.84 µM) | 1 (≈ 1.84 µM) | < 0.008 | < 0.008 | 16 (≈ 29.4 µM) | 0.015 (≈ 0.0276 µM) | 32 (≈ 58.9 µM) | 16 (≈ 29.4 µM) | 4 (≈ 7.36 µM) | 64 (≈ 118 µM) | 128 (≈ 235 µM) | 2 (≈ 3.68 µM) | 16 (≈ 29.4 µM) | 16 (≈ 29.4 µM) | 128 (≈ 235 µM) | 16 (≈ 29.4 µM) | 128 (≈ 235 µM) | 0.03 (≈ 0.0552 µM) | 16 (≈ 29.4 µM) | MIC (Escherichia coli [20]): 2 µg/mL (≈ 3.68 µM); MIC (Pseudomonas aeruginosa [21]): 16 µg/mL (≈ 29.4 µM); MIC (Staphylococcus aureus [22]): < 0.008 µg/mL; MIC (Staphylococcus aureus [23]): 2 µg/mL (≈ 3.68 µM); MIC (Escherichia coli [24]): 32 µg/mL (≈ 58.9 µM); MIC [25]: 1 µg/mL (≈ 1.84 µM); MIC (Pseudomonas aeruginosa [26]): 8 µg/mL (≈ 14.7 µM); MIC (Enterococcus faecium [27]): 4 µg/mL (≈ 7.36 µM); MIC (Escherichia coli [28]): 128 µg/mL (≈ 235 µM); MIC (Enterococcus faecalis [29]): 64 µg/mL (≈ 118 µM); MIC (Staphylococcus aureus [30]): 16 µg/mL (≈ 29.4 µM); MIC90 [31]: 0.376 µg/mL (≈ 0.692 µM); MIC (Pseudomonas aeruginosa [32]): 2 µg/mL (≈ 3.68 µM); MIC (Escherichia coli [33]): 0.03 µg/mL (≈ 0.0552 µM); MIC (Staphylococcus aureus [34]): 0.015 µg/mL (≈ 0.0276 µM); MIC (Escherichia coli [35]): 128 µg/mL (≈ 235 µM); MIC (Klebsiella pneumoniae [36]): 128 µg/mL (≈ 235 µM); MIC (Klebsiella pneumoniae [37]): 128 µg/mL (≈ 235 µM)
